Data as given in ChEMBL document CHEMBL2203235, “Optimization of a natural product-based class of γ-secretase modulators” (J Med Chem, 2012).

What was measured:
[1] = Modulation of gamma secretase in CHO-2B7 cells assessed as reduction in amyloid beta 42 level after 5 hrs by MSD ELISA; type: cell-based; details: Cricetulus griseus, CHO-2B7, 5 h
[2] = Metabolic stability in human liver microsomes assessed as compound remaining at 1 uM at 60 mins by LC/MS/MS analysis in absence of NADPH; type: ADME, Microsome; details: liver microsomes, read-out: Stability
Method in brief: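 Human liver microsomes were run without NADPH as a qualitative read of susceptibility to enzymatic hydrolysis. The read-out was percent parent remaining at 60 min.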

[3] = Modulation of gamma secretase in CHO-2B7 cells assessed as reduction in amyloid beta 40 level after 5 hrs by MSD ELISA; type: cell-based; details: Cricetulus griseus, CHO-2B7, 5 h
Liver microsomes = experiment: Metabolic stability in human liver microsomes at 1 uM after 60 mins by LC/MS/MS analysis; details: 1 h

| Compound | IC50 [1] | remaining at 1 h, 1 µM [2] | IC50 [3] | Stability (Liver microsomes) |
| --- | --- | --- | --- | --- |
| CNC(=O)OC[C@H]1C[C@@H](C)[C@H]2[C@H](O1)[C@H](O)[C@@]1(C)[C@@H]3CC[C@H]4C(C)(C)[C@@H](O[C@H]5CN(C(=O)CC6CC6)CCO5)CC[C@@]45C[C@@]35CC[C@]21C | 350 nM | 81% | 81 µM |  |
| CC(C)O[C@@H]([C@H]1C[C@@H](C)[C@H]2[C@H](O1)[C@H](O)[C@@]1(C)[C@@H]3CC[C@H]4C(C)(C)[C@@H](O[C@H]5CN(C6COC6)CCO5)CC[C@@]45C[C@@]35CC[C@]21C)C(C)(C)O | 440 nM | 105% | 2.8 µM |  |
| CCO[C@H](C(C)C)[C@H]1C[C@@H](C)[C@H]2[C@H](O1)[C@H](O)[C@@]1(C)[C@@H]3CC[C@H]4C(C)(C)[C@@H](O)CC[C@@]45C[C@@]35CC[C@]21C | 4400 nM | 85% |  |  |
| CC(C)[C@@H](OC(=O)N(C)C)[C@H]1C[C@@H](C)[C@H]2[C@H](O1)[C@H](O)[C@@]1(C)[C@@H]3CC[C@H]4C(C)(C)[C@@H](O)CC[C@@]45C[C@@]35CC[C@]21C | 1000 nM | 81% | 10 µM |  |
| CC(=O)O[C@@H]([C@H]1C[C@@H](C)[C@H]2[C@H](O1)[C@H](O)[C@@]1(C)[C@@H]3CC[C@H]4C(C)(C)[C@@H](OC(=O)N5CCOCC5)CC[C@@]45C[C@@]35CC[C@]21C)C(C)(C)O | 310 nM | 2% | 14 µM |  |
| CO[C@@H]([C@H]1C[C@@H](C)[C@H]2[C@H](O1)[C@H](O)[C@@]1(C)[C@@H]3CC[C@H]4C(C)(C)[C@@H](O[C@H]5CN(C6COC6)CCO5)CC[C@@]45C[C@@]35CC[C@]21C)C(C)(C)O | 690 nM | 93% | 9.9 µM |  |
| C[C@@H]1C[C@H](COC(N)=O)O[C@H]2[C@H]1[C@@]1(C)CC[C@@]34C[C@@]35CC[C@H](O[C@H]3CN(C(=O)CC6CC6)CCO3)C(C)(C)[C@@H]5CC[C@H]4[C@]1(C)[C@H]2O | 840 nM | 77% | 35 µM |  |
| CC(C)[C@@H](OC(N)=O)[C@H]1C[C@@H](C)[C@H]2[C@H](O1)[C@H](O)[C@@]1(C)[C@@H]3CC[C@H]4C(C)(C)[C@@H](OC(N)=O)CC[C@@]45C[C@@]35CC[C@]21C | 700 nM | 103% | 1.2 µM |  |
| CCO[C@@H]([C@H]1C[C@@H](C)[C@H]2[C@H](O1)[C@H](O)[C@@]1(C)[C@@H]3CC[C@H]4C(C)(C)[C@@H](O)CC[C@@]45C[C@@]35CC[C@]21C)C(C)(C)O | 350 nM | 100% | 5.5 µM |  |
| CCO[C@@H]([C@H]1C[C@@H](C)[C@H]2[C@H](O1)[C@H](O)[C@@]1(C)[C@@H]3CC[C@H]4C(C)(C)[C@@H](OC(=O)N5CCOCC5)CC[C@@]45C[C@@]35CC[C@]21C)C(C)(C)O | 220 nM | 77% | 2 µM |  |
| CNC(=O)O[C@H](C(C)C)[C@H]1C[C@@H](C)[C@H]2[C@H](O1)[C@H](O)[C@@]1(C)[C@@H]3CC[C@H]4C(C)(C)[C@@H](OC(=O)NC5CNC5)CC[C@@]45C[C@@]35CC[C@]21C | 120 nM | 110% | 5 µM |  |
| CC(C)[C@@H](OC(=O)N(C)C)[C@H]1C[C@@H](C)[C@H]2[C@H](O1)[C@H](O)[C@@]1(C)[C@@H]3CC[C@H]4C(C)(C)[C@@H](O[C@H]5CNCCO5)CC[C@@]45C[C@@]35CC[C@]21C | 580 nM | 114% | 5.9 µM |  |
| CNC(=O)O[C@H](C(C)C)[C@H]1C[C@@H](C)[C@H]2[C@H](O1)[C@H](O)[C@@]1(C)[C@@H]3CC[C@H]4C(C)(C)[C@@H](O)CC[C@@]45C[C@@]35CC[C@]21C | 890 nM | 96% | 8.5 µM |  |
| CC(C)[C@@H](OC(=O)N(C)C)[C@H]1C[C@@H](C)[C@H]2[C@H](O1)[C@H](O)[C@@]1(C)[C@@H]3CC[C@H]4C(C)(C)[C@@H](OC(=O)NC5CNC5)CC[C@@]45C[C@@]35CC[C@]21C | 300 nM | 113% | 9.5 µM |  |
| CC(=O)O[C@@H]([C@H]1C[C@@H](C)[C@H]2[C@H](O1)[C@H](O)[C@@]1(C)[C@@H]3CC[C@H]4C(C)(C)[C@@H](OC(=O)N5CCC5)CC[C@@]45C[C@@]35CC[C@]21C)C(C)(C)O | 510 nM | 17% | 15 µM |  |
| CC(C)[C@@H](OC(=O)N1CCC1)[C@H]1C[C@@H](C)[C@H]2[C@H](O1)[C@H](O)[C@@]1(C)[C@@H]3CC[C@H]4C(C)(C)[C@@H](OC(=O)N5CC(NCC(F)(F)F)C5)CC[C@@]45C[C@@]35CC[C@]21C | 750 nM |  | 11 µM | Stable |
| CC(C)CC(=O)N1CCO[C@@H](O[C@H]2CC[C@]34C[C@]35CC[C@]3(C)[C@@H]6[C@H](O[C@@H]([C@H](OC(=O)N7CCC7)C(C)C)C[C@H]6C)[C@H](O)[C@@]3(C)[C@@H]5CC[C@H]4C2(C)C)C1 | 1300 nM |  | 11 µM | Stable |
| CCO[C@@H]([C@H]1C[C@@H](C)[C@H]2[C@H](O1)[C@H](O)[C@@]1(C)[C@@H]3CC[C@H]4C(C)(C)[C@@H](O[C@H]5CN(CCN6CCOCC6)CCO5)CC[C@@]45C[C@@]35CC[C@]21C)C(C)(C)O | 430 nM |  | 1.3 µM | Stable |
| CC(C)[C@@H](OC(=O)N1CCC1)[C@H]1C[C@@H](C)[C@H]2[C@H](O1)[C@H](O)[C@@]1(C)[C@@H]3CC[C@H]4C(C)(C)[C@@H](OC(=O)NCCNS(=O)(=O)C(F)(F)F)CC[C@@]45C[C@@]35CC[C@]21C | 1500 nM |  | 11 µM | Stable |
| CC(=O)N1CCN(C(=O)O[C@H]2CC[C@]34C[C@]35CC[C@]3(C)[C@@H]6[C@H](O[C@@H]([C@H](OC(=O)N7CCC7)C(C)C)C[C@H]6C)[C@H](O)[C@@]3(C)[C@@H]5CC[C@H]4C2(C)C)CC1 | 190 nM |  | 5.1 µM | Stable |
| CCO[C@@H]([C@H]1C[C@@H](C)[C@H]2[C@H](O1)[C@H](O)[C@@]1(C)[C@@H]3CC[C@H]4C(C)(C)[C@@H](O[C@H]5CN(CCC(=O)O)CCO5)CC[C@@]45C[C@@]35CC[C@]21C)C(C)(C)O | 310 nM |  | 9.6 µM | Stable |
| CC(C)[C@@H](OC(N)=O)[C@H]1C[C@@H](C)[C@H]2[C@H](O1)[C@H](O)[C@@]1(C)[C@@H]3CC[C@H]4C(C)(C)[C@@H](O[C@H]5CNCCO5)CC[C@@]45C[C@@]35CC[C@]21C | 650 nM | 108% | 1.7 µM |  |
| CC(C)[C@@H](OC(=O)N1CCC1)[C@H]1C[C@@H](C)[C@H]2[C@H](O1)[C@H](O)[C@@]1(C)[C@@H]3CC[C@H]4C(C)(C)[C@@H](OC(=O)N[C@H]5CCNC5=O)CC[C@@]45C[C@@]35CC[C@]21C | 400 nM |  | 1 µM | Stable |
| CC(=O)O[C@H](C(C)C)[C@H]1C[C@@H](C)[C@H]2[C@H](O1)[C@H](O)[C@@]1(C)[C@@H]3CC[C@H]4C(C)(C)[C@@H](O)CC[C@@]45C[C@@]35CC[C@]21C | 780 nM | 0% | 7.5 µM |  |
| COCCN1CCO[C@@H](O[C@H]2CC[C@]34C[C@]35CC[C@]3(C)[C@@H]6[C@H](O[C@@H]([C@H](OC(=O)N7CCC7)C(C)C)C[C@H]6C)[C@H](O)[C@@]3(C)[C@@H]5CC[C@H]4C2(C)C)C1 | 530 nM |  | 5.2 µM | Stable |
| CNC(=O)O[C@H](C(C)C)[C@H]1C[C@@H](C)[C@H]2[C@H](O1)[C@H](O)[C@@]1(C)[C@@H]3CC[C@H]4C(C)(C)[C@@H](O[C@H]5CNCCO5)CC[C@@]45C[C@@]35CC[C@]21C | 480 nM | 95% | 4.3 µM |  |
| CCO[C@@H]([C@H]1C[C@@H](C)[C@H]2[C@H](O1)[C@H](O)[C@@]1(C)[C@@H]3CC[C@H]4C(C)(C)[C@@H](O[C@H]5CN(C6CNC6)CCO5)CC[C@@]45C[C@@]35CC[C@]21C)C(C)(C)O | 100 nM |  | 2.4 µM | Stable |
| CCO[C@@H]([C@H]1C[C@@H](C)[C@H]2[C@H](O1)[C@H](O)[C@@]1(C)[C@@H]3CC[C@H]4C(C)(C)[C@@H](O[C@H]5CN(CCO)CCO5)CC[C@@]45C[C@@]35CC[C@]21C)C(C)(C)O | 260 nM |  | 3.7 µM | Stable |
| CC(C)[C@@H](OC(=O)N1CCC1)[C@H]1C[C@@H](C)[C@H]2[C@H](O1)[C@H](O)[C@@]1(C)[C@@H]3CC[C@H]4C(C)(C)[C@@H](OC(=O)N[C@H]5CCCNC5=O)CC[C@@]45C[C@@]35CC[C@]21C | 280 nM |  | 6.4 µM | Stable |
| CCO[C@@H]([C@H]1C[C@@H](C)[C@H]2[C@H](O1)[C@H](O)[C@@]1(C)[C@@H]3CC[C@H]4C(C)(C)[C@@H](O[C@H]5CN(C(=O)CC6CN(C)C6)CCO5)CC[C@@]45C[C@@]35CC[C@]21C)C(C)(C)O | 150 nM |  | 3.1 µM | Stable |
